Source: ChEMBL document CHEMBL1143155, “Synthesis and SAR of selective muscarinic acetylcholine receptor subtype 1 (M1 mAChR) antagonists” (Bioorg Med Chem Lett, 2008)
Positions count from the first letter of the chain named. Activity calls are given as the source filed them. No cut-off for these calls is given here.

Columns and labels:
[1] = molecular target: T1, Muscarinic acetylcholine receptor M1 (Rattus norvegicus, UniProt P08482); test: Antagonist activity at rat muscarinic M1 receptor expressed in CHO cells by calcium mobilization assay; assay type: functional, cell-based
T1 sequence (P08482 whole entry): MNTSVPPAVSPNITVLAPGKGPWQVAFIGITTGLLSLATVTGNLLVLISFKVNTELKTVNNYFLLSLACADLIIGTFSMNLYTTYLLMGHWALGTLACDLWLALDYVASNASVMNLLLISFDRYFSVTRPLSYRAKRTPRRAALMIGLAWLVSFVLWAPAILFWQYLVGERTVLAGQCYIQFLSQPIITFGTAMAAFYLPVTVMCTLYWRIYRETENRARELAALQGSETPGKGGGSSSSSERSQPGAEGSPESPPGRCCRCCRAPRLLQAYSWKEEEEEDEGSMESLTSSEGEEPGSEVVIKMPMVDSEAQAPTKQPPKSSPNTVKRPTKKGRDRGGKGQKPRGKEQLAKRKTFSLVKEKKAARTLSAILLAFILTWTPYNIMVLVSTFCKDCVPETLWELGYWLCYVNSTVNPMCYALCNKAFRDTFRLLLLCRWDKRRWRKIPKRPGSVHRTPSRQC

[2] = molecular target: T2, Muscarinic acetylcholine receptor M4 (Rattus norvegicus, UniProt P08485); test: Antagonist activity at rat muscarinic M4 receptor expressed in CHO cells by calcium mobilization assay; assay type: functional, cell-based
T2 sequence (P08485 whole entry): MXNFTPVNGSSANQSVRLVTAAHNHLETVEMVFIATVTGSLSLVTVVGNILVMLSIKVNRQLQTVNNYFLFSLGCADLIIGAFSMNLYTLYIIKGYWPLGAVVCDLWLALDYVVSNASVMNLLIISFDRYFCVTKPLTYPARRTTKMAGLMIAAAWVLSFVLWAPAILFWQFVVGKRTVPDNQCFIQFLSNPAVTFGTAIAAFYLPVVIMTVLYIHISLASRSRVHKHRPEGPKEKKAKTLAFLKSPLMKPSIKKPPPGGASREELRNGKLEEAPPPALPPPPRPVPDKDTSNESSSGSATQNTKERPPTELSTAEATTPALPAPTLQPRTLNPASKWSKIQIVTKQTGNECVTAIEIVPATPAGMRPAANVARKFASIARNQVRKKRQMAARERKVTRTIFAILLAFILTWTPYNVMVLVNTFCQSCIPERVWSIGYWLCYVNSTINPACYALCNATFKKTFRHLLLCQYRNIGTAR

[3] = molecular target: T3, Muscarinic acetylcholine receptor M5 (Rattus norvegicus, UniProt P08911); test: Antagonist activity at rat muscarinic M5 receptor expressed in CHO cells by calcium mobilization assay; assay type: functional, cell-based
T3 sequence (P08911 whole entry): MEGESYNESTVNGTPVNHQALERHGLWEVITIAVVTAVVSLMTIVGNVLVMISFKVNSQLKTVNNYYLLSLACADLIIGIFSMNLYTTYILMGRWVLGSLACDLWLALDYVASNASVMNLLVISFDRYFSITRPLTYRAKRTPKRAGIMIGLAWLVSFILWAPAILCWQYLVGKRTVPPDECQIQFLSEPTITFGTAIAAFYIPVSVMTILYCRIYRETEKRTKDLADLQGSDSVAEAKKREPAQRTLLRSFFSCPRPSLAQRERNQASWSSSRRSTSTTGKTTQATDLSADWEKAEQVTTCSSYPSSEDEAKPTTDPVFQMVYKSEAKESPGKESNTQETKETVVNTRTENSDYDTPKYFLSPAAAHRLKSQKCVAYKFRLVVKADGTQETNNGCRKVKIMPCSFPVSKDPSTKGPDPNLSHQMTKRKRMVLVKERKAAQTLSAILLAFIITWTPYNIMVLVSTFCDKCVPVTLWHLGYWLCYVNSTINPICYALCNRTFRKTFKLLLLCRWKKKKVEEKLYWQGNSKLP

[4] = molecular target: T4, Muscarinic acetylcholine receptor M3 (Rattus norvegicus, UniProt P08483); test: Antagonist activity at rat muscarinic M3 receptor expressed in CHO cells by calcium mobilization assay; assay type: functional, cell-based
T4 sequence (P08483 whole entry): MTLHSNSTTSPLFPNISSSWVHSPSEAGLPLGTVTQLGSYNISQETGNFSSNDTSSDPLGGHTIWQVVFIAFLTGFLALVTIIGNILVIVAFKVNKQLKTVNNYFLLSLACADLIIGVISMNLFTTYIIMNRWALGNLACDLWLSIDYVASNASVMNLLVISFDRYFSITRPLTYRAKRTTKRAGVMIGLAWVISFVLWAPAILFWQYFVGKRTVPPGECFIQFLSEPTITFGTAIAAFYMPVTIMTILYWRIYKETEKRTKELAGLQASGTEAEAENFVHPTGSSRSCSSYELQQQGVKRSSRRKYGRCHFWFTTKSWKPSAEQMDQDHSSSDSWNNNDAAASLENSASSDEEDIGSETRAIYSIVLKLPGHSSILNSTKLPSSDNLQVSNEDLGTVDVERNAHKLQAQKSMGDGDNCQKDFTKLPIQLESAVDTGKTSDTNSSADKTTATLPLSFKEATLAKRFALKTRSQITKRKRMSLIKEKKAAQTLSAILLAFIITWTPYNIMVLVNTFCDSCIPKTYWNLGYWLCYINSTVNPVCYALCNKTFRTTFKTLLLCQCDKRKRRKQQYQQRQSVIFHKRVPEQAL

[5] = molecular target: T5, Muscarinic acetylcholine receptor M2 (Rattus norvegicus, UniProt P10980); test: Antagonist activity at rat muscarinic M2 receptor expressed in CHO cells by calcium mobilization assay; assay type: functional, cell-based
T5 sequence (P10980 whole entry): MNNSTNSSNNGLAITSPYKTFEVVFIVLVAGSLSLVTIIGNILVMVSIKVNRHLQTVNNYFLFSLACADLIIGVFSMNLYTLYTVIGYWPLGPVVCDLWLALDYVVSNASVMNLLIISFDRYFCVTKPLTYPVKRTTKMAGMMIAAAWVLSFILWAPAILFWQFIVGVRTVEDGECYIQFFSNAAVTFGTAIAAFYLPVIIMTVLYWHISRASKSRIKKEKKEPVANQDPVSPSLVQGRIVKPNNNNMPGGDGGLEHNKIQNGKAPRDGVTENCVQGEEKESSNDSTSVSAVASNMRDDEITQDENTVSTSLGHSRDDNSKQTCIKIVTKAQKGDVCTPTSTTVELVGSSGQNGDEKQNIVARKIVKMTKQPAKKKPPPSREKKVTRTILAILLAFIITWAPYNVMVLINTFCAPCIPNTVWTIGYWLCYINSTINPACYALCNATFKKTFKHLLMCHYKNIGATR

[6] = molecular target: T6, Muscarinic acetylcholine receptor M1 (Homo sapiens) (UniProt P11229); test: Inhibition of human muscarinic M1 receptor
T6 sequence (whole entry): T1 sequence (P08482 whole entry) with V5A, S254T, S309P, K320R, G337A, V413I

[7] = molecular target: T2, Muscarinic acetylcholine receptor M4; test: Displacement of [3H]NMS from rat muscarinic M4 receptor expressed in CHO cells; assay type: cell-based
[8] = molecular target: T4, Muscarinic acetylcholine receptor M3; test: Displacement of [3H]NMS from rat muscarinic M3 receptor expressed in CHO cells; assay type: cell-based
Rattus norvegicus [9] = species: Rattus norvegicus; test: Selectivity for rat muscarinic M1 receptor over rat muscarinic M4 receptor by calcium mobilization assay
[10] = molecular target: T5, Muscarinic acetylcholine receptor M2; test: Displacement of [3H]NMS from rat muscarinic M2 receptor expressed in CHO cells; assay type: cell-based
[11] = molecular target: T1, Muscarinic acetylcholine receptor M1; test: Displacement of [3H]NMS from rat muscarinic M1 receptor expressed in CHO cells; assay type: cell-based
In short: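 Competition binding against the orthosteric radioligand [³H]-N-methylscopolamine on rat mAChR subtypes from CHO cell lines, with atropine as positive control. Ki values are averages of three independent experiments.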

Rattus norvegicus [12] = species: Rattus norvegicus; test: Selectivity for rat muscarinic M1 receptor over rat muscarinic M5 receptor by calcium mobilization assay
[13] = molecular target: T3, Muscarinic acetylcholine receptor M5; test: Displacement of [3H]NMS from rat muscarinic M5 receptor expressed in CHO cells; assay type: cell-based
Rattus norvegicus [14] = species: Rattus norvegicus; test: Selectivity for rat muscarinic M1 receptor over rat muscarinic M3 receptor by calcium mobilization assay

Row | SMILES | IC50 [1] | IC50 [2] | IC50 [3] | IC50 [4] | IC50 [5] | Activity [6] | Ki [7] | Ki [8] | Ratio IC50 (Rattus norvegicus [9]) | Ki [10] | Ki [11] | Ratio IC50 (Rattus norvegicus [12]) | Ki [13] | Ratio IC50 (Rattus norvegicus [14])
1 | CCCCCC(=O)Nc1ccc(N2CCN(CC)CC2)c(Cl)c1 | 0.49 µM | 7.9 µM | > 150 µM | > 150 µM | > 150 µM | Active | – | – | – | – | – | – | – | –
2 | CCN1CCN(c2ccc(NC(=O)CCC3CCCC3)cc2Cl)CC1 | 0.44 µM | > 150 µM | 1.1 µM | 3.1 µM | 3.5 µM | – | 0.445 µM | 0.0748 µM | > 340 | 0.338 µM | 0.0127 µM | 2.4 | 0.0857 µM | 7
3 | CCN1CCN(c2ccc(NC(=O)COc3ccccc3)cc2Cl)CC1 | 3.3 µM | > 150 µM | > 150 µM | > 150 µM | > 150 µM | – | – | – | > 45 | – | – | > 45 | – | > 45
4 | CCN1CCN(c2ccc(NC(=O)COCc3ccccc3)cc2Cl)CC1 | 18.8 µM | > 150 µM | > 150 µM | > 150 µM | > 150 µM | – | – | – | – | – | – | – | – | –
5 | CCCC(=O)Nc1ccc(N2CCN(CC)CC2)c(Cl)c1 | > 150 µM | > 150 µM | > 150 µM | > 150 µM | > 150 µM | – | – | – | – | – | – | – | – | –
6 | CCN1CCN(c2ccc(NC(=O)CC(C)(C)C)cc2Cl)CC1 | > 150 µM | > 150 µM | > 150 µM | > 150 µM | > 150 µM | – | – | – | – | – | – | – | – | –
7 | CCN1CCN(c2ccc(NC(=O)Cc3ccc(F)cc3)cc2Cl)CC1 | 5.6 µM | > 150 µM | > 150 µM | > 150 µM | > 150 µM | – | – | – | > 26 | – | – | > 26 | – | > 26
8 | CCN1CCN(c2ccc(NC(=O)c3ccccc3)cc2Cl)CC1 | 5 µM | 66 µM | > 150 µM | > 150 µM | > 150 µM | – | – | – | – | – | – | – | – | –
9 | CCN1CCN(c2ccc(NC(=O)[C@H]3C[C@@H]3c3ccccc3)cc2Cl)CC1 | 1.15 µM | 20 µM | 13 µM | 24 µM | 29 µM | – | – | – | – | – | – | – | – | –
10 | CN1CCN(CC(=O)N2c3ccccc3C(=O)Nc3cccnc32)CC1 | – | – | – | – | – | – | – | – | 20 | – | – | 20 | – | 20
11 | CCCCOc1cccc(C(=O)Nc2ccc(N3CCN(CC)CC3)c(Cl)c2)c1 | 0.58 µM | 5.1 µM | – | – | – | Active | – | – | – | – | – | – | – | –
12 | CCN1CCN(c2ccc(NC(=O)C3CCCCC3)cc2Cl)CC1 | 4.6 µM | > 150 µM | > 150 µM | > 150 µM | > 150 µM | – | – | – | > 32 | – | – | > 32 | – | > 32
13 | CCN1CCN(c2ccc(NC(=O)CCc3ccccc3)cc2Cl)CC1 | 1.1 µM | 18 µM | 7.6 µM | 70 µM | 52 µM | – | – | – | 16 | – | – | 6.9 | – | 63
